Key:
Calu-3 = test: Cytotoxicity against human Calu3 cells assessed as cell viability at 5 uM after 48 hrs by MTT assay relative to control; assay type: functional; details: Calu-3, 48 h, read-out: Activity
Method in brief: (§1)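 Single-concentration screen at 5 μM. Cells were seeded at 32,000/well and pre-incubated 24 h at 37 °C, 5% CO2, then treated 48 h in 10% FBS DMEM or RPMI containing 0.5% DMSO. MTT (2.5 mg/mL solution, 3 h), formazan dissolved in DMSO, absorbance at 570/690 nm. Viability expressed as % of untreated cells, mean ± SD.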

[1] = Cytotoxicity against African green monkey Vero cells assessed as cell viability at 5 uM after 48 hrs by MTT assay relative to control; assay type: cell-based; details: chlorocebus sabaeus, read-out: Activity; method in brief: as §1
Caco-2 [2] = test: Cytotoxicity against human Caco2 cells assessed as cell viability at 5 uM after 48 hrs by MTT assay relative to control; assay type: functional; details: Caco-2, 48 h, read-out: Activity; method in brief: as §1
MDA-MB-231 = test: Cytotoxicity against human MDA-MB-231 cells assessed as cell viability at 5 uM after 48 hrs by MTT assay relative to control; assay type: functional; details: MDA-MB-231, 48 h, read-out: Activity; method in brief: as §1
Platelet = test: Inhibition of arachidonic acid-induced platelet aggregation in human platelet rich plasma at 100 uM preincubated for 2 mins followed by arachidonic acid addition and measured after 3 hrs by turbidimetric analysis; assay type: cell-based
Method in brief: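 Fresh platelet-rich plasma pre-incubated 2 min at 37 °C with sample (100 μM) before arachidonic acid stimulation. Aggregation was followed turbidimetrically in a lumi-aggregometer. DMSO 1% was the negative control and acetylsalicylic acid 100 μM the positive control.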

[3] = Selectivity index, ratio of CC50 for African green monkey Vero cells to IC50 for human Caco2 cells; assay type: toxicity; details: Vero cells (CC50) and Caco2 cells (IC50)
Method in brief: (§2)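 Cells seeded at 32,000/well, grown 24 h at 37 °C in 5% CO2, then exposed for 48 h to samples at 5 to 400 μM in 10% FBS DMEM or RPMI with 0.5% DMSO. Vehicle medium with 0.5% DMSO served as control. Viability was read by MTT reduction: MTT solution (2.5 mg/mL) in HBSS for 3 h, DMSO to dissolve formazan, absorbance at 570/690 nm. IC50 (tumour lines) and CC50 (Vero) were derived from survival relative to untreated cells, and SI was calculated from them.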

[4] = Cytotoxicity against African green monkey Vero cells assessed as cell viability after 48 hrs by MTT assay relative to control; assay type: cell-based; details: chlorocebus sabaeus; method in brief: as §2
[5] = Effect on activated thromboplastin time in human platelet poor plasma at 100 uM after 3 hrs; assay type: ADME, cell-free
Method in brief: (§3)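 Citrated platelet-poor plasma tested with sample at 100 μM, vehicle DMSO ≤1%. Clotting times (PT, aPTT) were measured on a coagulation analyzer. DMSO 1% was the negative control and rivaroxaban 100 μM the positive anticoagulant control.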

Caco-2 [6] = test: Cytotoxicity against human Caco2 cells assessed as cell viability after 48 hrs by MTT assay relative to control; assay type: functional, cell-based; details: Caco-2, 48 h; method in brief: as §2
[7] = Effect on prothrombin time in human platelet poor plasma at 100 uM after 3 hrs; assay type: ADME, cell-free; method in brief: as §3

SMILES	viability at 5 µM (Calu-3)	viability at 48 h, 5 µM [1]	viability at 5 µM (Caco-2 [2])	viability at 5 µM (MDA-MB-231)	Activity (Platelet)	selectivity ratio [3]	CC50 at 48 h [4]	Activity [5]	IC50 (Caco-2 [6])	Activity [7]
COc1ccc(-n2cc(C3CC4=C(O3)C(=O)c3ccccc3C4=O)nn2)cc1 (stereo not given)	125%	64.8%	81.8%	99.6%	–	–	–	–	–	–
O=C1C2=C(OC(c3cn(-c4ccc(Cl)cc4)nn3)C2)C(=O)c2ccccc21 (stereo not given)	134%	78.1%	82.1%	103%	–	–	–	–	–	–
O=C1C(=O)c2ccccc2C2=C1CC(c1cn(-c3cc(Cl)ccc3Cl)nn1)O2 (stereo not given)	118%	74.7%	78.1%	82.1%	–	–	–	–	–	–
O=C1C2=C(OC(c3cn(-c4ccc(F)cc4)nn3)C2)C(=O)c2ccccc21 (stereo not given)	104%	73%	77.3%	97.9%	–	–	–	–	–	–
O=C1C(=O)c2ccccc2C2=C1CC(c1cn(-c3ccc(Cl)c(Cl)c3)nn1)O2 (stereo not given)	111%	81%	94.4%	90.2%	–	–	–	–	–	–
O=C1C2=C(OC(c3cn(-c4ccccc4)nn3)C2)C(=O)c2ccccc21 (stereo not given)	113%	76.2%	88.3%	109%	–	–	–	–	–	–
Cc1ccc(-n2cc(C3CC4=C(O3)c3ccccc3C(=O)C4=O)nn2)cc1 (stereo not given)	111%	41.8%	33.3%	90.7%	–	–	–	–	–	–
O=C1C(=O)c2ccccc2C2=C1CC(c1cn(-c3ccc(Cl)cc3)nn1)O2 (stereo not given)	122%	59.3%	46.4%	46.5%	–	–	–	–	–	–
O=C1C(=O)c2ccccc2C2=C1CC(c1cn(-c3ccc([N+](=O)[O-])cc3)nn1)O2 (stereo not given)	133%	88.7%	86.9%	99.2%	–	–	–	–	–	–
COc1ccc(-n2cc(C3CC4=C(O3)c3ccccc3C(=O)C4=O)nn2)cc1 (stereo not given)	113%	34.1%	23%	41.1%	–	–	–	–	–	–
O=C1C(=O)c2ccccc2C2=C1CC(c1cn(-c3ccc(F)cc3)nn1)O2 (stereo not given)	117%	55.8%	37.9%	41.5%	–	–	–	–	–	–
O=C1C2=C(OC(c3cn(-c4cc(Cl)ccc4Cl)nn3)C2)C(=O)c2ccccc21 (stereo not given)	139%	90.4%	85.8%	104%	–	–	–	–	–	–
Cc1ccc(-n2cc(C3CC4=C(O3)C(=O)c3ccccc3C4=O)nn2)cc1 (stereo not given)	112%	74%	88%	95.3%	–	–	–	–	–	–
O=C1C2=C(OC(c3cn(-c4ccc(Cl)c(Cl)c4)nn3)C2)C(=O)c2ccccc21 (stereo not given)	111%	78.7%	83.9%	96.6%	–	–	–	–	–	–
O=C1C2=C(OC(c3cn(-c4ccc([N+](=O)[O-])cc4)nn3)C2)C(=O)c2ccccc21 (stereo not given)	120%	63.6%	95.5%	97.4%	–	–	–	–	–	–
O=C1C(=O)c2ccccc2C2=C1CC(c1cn(-c3ccccc3)nn1)O2 (stereo not given)	110%	68%	23.9%	87.7%	Non-Toxic	6.25	28 µM	Non-Toxic	4.48 µM	Non-Toxic

Source: ChEMBL document CHEMBL4270562, “Synthesis and evaluation of the cytotoxic activity of Furanaphthoquinones tethered to 1H-1,2,3-triazoles in Caco-2, Calu-3, MDA-MB231 cells” (Eur J Med Chem, 2018)
